In ChEMBL document CHEMBL4619773, “Chemoreactive-Inspired Discovery of Influenza A Virus Dual Inhibitor to Block Hemagglutinin-Mediated Adsorption and Membrane Fusion” (J Med Chem, 2020):
The source made the active and inactive calls. The calls are words filed in the database; no cut-off is given here.

How the values were obtained:
[1] = system: Influenza A virus (A/Puerto Rico/8/1934(H1N1)); test: Inhibition of Hemagglutinin T359A mutant in Influenza A virus (A/Puerto Rico/8/1934(H1N1))/H1N1 pseudovirus infected in 293FT cells assessed as reduction in virus infection at 50 ug/ml pre-treated with virus before infection and measured after 48 hrs by inverted fluorescence microscopy; assay type: cell-based
Outline: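 PR8 pseudoviruses (IAV-GFP) carrying wild-type HA or a mutant HA (T30N/E233D/T359A or T359A) were made in 293FT cells by co-transfecting HA, NA, HIV backbone and GFP reporter plasmids, and supernatants were harvested at 48 h. Pseudovirus was pretreated with compound at 50 µg/ml for 1 h at 37 °C before infection. Infected GFP-positive cells were viewed by fluorescence microscopy 48 h p.i.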

[2] = system: Influenza A virus (A/Puerto Rico/8/1934(H1N1)); test: Inhibition of Hemagglutinin T30N/E233D/T359A mutant in Influenza A virus (A/Puerto Rico/8/1934(H1N1))/H1N1 pseudovirus infected in 293FT cells assessed as reduction in virus infection at 50 ug/ml pre-treated with virus before infection and measured after 48 hrs by inverted fluorescence microscopy; assay type: cell-based
Outline: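 GFP-reporter lentiviral pseudoviruses bearing PR8 wild-type or mutant (T30N/E233D/T359A or T359A) HA plus NA were produced in 293FT cells. Pseudovirus was pretreated with 50 µg/ml compound for 1 h at 37 °C before infection. GFP-positive cells were counted by fluorescence microscopy at 48 h p.i.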

Structure (SMILES): CC(=O)c1cc(C)c(O)c(Cc2[nH]c3ccccc3c2Cc2c(O)c(C)cc(C(C)=O)c2O)c1O
- inhibition [1]: inactive
- inhibition [2]: inactive
